The subject of one data set is HeLa. Briefly: Cytotoxicity against human HeLa cells harboring Dengue virus serotype 2 NS2B-NS3 protease assessed as reduction in cell viability after 72 hrs by cell titer blue assay. Type of data set: functional, cell-based. In short, it runs like this:
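DENV2 protease-expressing HeLa cells (DENV2proHeLa) were incubated with compound for 72 h. CC50 was determined from triplicate wells.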

A further data set deals with Tubulin (Sus scrofa) (UniProt P02554+P02550). Briefly: Inhibition of porcine tubulin polymerization at 10 uM preincubated at 37 degC for 30 mins followed by chilling to 0 degC and subsequent addition of GTP by microtiter plate based absorbance detection assay relative to control. In kind it is protein assay.
Chain of Tubulin (Sus scrofa) (P02550 whole entry, looked up): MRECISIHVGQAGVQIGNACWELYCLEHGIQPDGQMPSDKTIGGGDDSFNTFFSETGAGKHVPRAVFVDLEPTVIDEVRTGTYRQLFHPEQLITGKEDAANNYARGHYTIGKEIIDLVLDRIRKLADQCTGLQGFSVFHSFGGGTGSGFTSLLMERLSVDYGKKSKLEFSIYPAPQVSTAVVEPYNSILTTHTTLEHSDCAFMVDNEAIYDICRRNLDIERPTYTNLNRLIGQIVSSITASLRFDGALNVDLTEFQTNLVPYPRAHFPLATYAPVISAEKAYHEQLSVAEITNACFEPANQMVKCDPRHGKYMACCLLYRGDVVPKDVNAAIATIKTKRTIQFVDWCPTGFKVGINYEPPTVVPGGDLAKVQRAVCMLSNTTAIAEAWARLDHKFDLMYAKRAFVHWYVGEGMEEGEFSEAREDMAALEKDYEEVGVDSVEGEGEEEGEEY
Chain of Tubulin (Sus scrofa) (P02554 whole entry, looked up): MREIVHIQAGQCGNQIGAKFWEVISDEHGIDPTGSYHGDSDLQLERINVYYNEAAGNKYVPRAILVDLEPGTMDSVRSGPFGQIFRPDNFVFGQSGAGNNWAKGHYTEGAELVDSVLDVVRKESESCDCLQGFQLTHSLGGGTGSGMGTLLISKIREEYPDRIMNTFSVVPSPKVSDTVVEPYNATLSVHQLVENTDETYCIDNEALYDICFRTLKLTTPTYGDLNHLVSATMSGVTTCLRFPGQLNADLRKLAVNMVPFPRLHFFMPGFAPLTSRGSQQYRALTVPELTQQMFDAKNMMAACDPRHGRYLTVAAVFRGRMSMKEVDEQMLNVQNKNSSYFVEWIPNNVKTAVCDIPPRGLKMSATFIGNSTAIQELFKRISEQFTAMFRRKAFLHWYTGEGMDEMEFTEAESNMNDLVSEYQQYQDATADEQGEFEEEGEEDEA
In data set [1] the target is Genome polyprotein (dengue virus type 2) (UniProt P29990). The experiment in a line: Inhibition of Dengue virus serotype 2 NS2B-NS3 protease expressed in Escherichia coli BL21 lambda (DE3) cells at 250 uM preincubated with enzyme for 15 mins followed by 2-Abz-Nle-Lys-Arg-Arg-Ser-(3-NO2)-Tyr-NH2 FRET substrate addition measured for 15 mins by fluorescence analysis.
For data set [2], the system named is COc1ccc(/C=C\c2cc(OC)c(OC)c(OC)c2)cc1NC(=O)CNC(=O)CNC(=O)[C@H](CCCNC(=N)N)NC(=O)[C@H](CCCNC(=N)N)NC(=O)c1ccccc1. The experiment in a line: (§1) Substrate activity at Dengue virus serotype 2 NS2B-NS3 protease expressed in Escherichia coli BL21 lambda (DE3) cells assessed as Km for compound hydrolysis in TRIS buffer at pH 9 incubated for 10 mins at room temperature by Lineweaver-Burk plot analysis. Type of data set: ADME, dengue virus type 2. In short, it runs like this: (§2)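 Recombinant DENV NS2B-NS3 protease at 1 μM incubated with substrate from 100 μM up to 1 mM in pH 9 buffer for 10 min at room temperature. Triplicate wells. Km, vmax and kcat were derived from a Lineweaver–Burk plot.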

The test system of data set [3] is COc1ccc(/C=C\c2cc(OC)c(OC)c(OC)c2)cc1NC(=O)CNC(=O)[C@H](CCCNC(=N)N)NC(=O)[C@H](CCCCN)NC(=O)c1ccccc1. The description is as §1. In kind it is ADME, dengue virus type 2. In short, it runs like this:
as §2

In data set [4] the test system is CCCCC(NC(=O)c1ccccc1N)C(=O)N[C@@H](CCCCN)C(=O)N[C@@H](CCCNC(=N)N)C(=O)N[C@@H](CCCNC(=N)N)C(=O)N[C@@H](CO)C(=O)N[C@@H](Cc1ccc(O)cc1)C(N)=O. The description is as §1. In kind it is ADME, dengue virus type 2. In short, it runs like this: as §2
Data set [5] relates to COc1ccc(/C=C\c2cc(OC)c(OC)c(OC)c2)cc1NC(=O)[C@H](C)NC(=O)[C@H](CCCNC(=N)N)NC(=O)[C@H](CCCNC(=N)N)NC(=O)c1ccccc1. The data set is described as §1. In kind it is ADME, dengue virus type 2. In short, it runs like this:
as §2

The subject of data set [6] is COc1ccc(/C=C\c2cc(OC)c(OC)c(OC)c2)cc1NC(=O)CNC(=O)[C@H](CCCNC(=N)N)NC(=O)[C@H](CCCNC(=N)N)NC(=O)c1ccccc1. The description is as §1. Type of data set: ADME, dengue virus type 2. In short, it runs like this:
as §2

Activity calls are given as the source filed them. The rule behind the calls is not given here. Non-standard residues stand in square brackets, D forms with d. Residues, ends and D or L forms follow the SMILES beside them. ξ: configuration not given here. *: point of attachment. X1 = COc1ccc(/C=C\c2cc(OC)c(OC)c(OC)c2)cc1N*; 2Abz = Nc1ccccc1C(=O)O; ξNle = CCCCC(N)C(=O)O; Bz = O=C(c1ccccc1)*

This note sets out measurements from ChEMBL document CHEMBL4364329, “Prodrug Activation by a Viral Protease: Evaluating Combretastatin Peptide Hybrids To Selectively Target Infected Cells” (ACS Med Chem Lett, 2019).

As a reminder, the inhibition is the relative decrease from the control value, in per cent. With `COc1ccc(/C=C\c2cc(OC)c(OC)c(OC)c2)cc1N`, the Activity result in the data set with HeLa was “Toxic”. In addition, the inhibition at Tubulin (Sus scrofa) was 33.1%.
Take `COc1ccc(/C=C\c2cc(OC)c(OC)c(OC)c2)cc1NC(=O)CCNC(=O)[C@H](CCCNC(=N)N)NC(=O)[C@H](CCCNC(=N)N)NC(=O)c1ccccc1`: the Activity entry with HeLa was “Toxic”. Moreover, the inhibition against Tubulin (Sus scrofa) came to 3.4%.
With `COc1ccc(/C=C\c2cc(OC)c(OC)c(OC)c2)cc1NC(=O)CN`, at Tubulin (Sus scrofa), the inhibition came out at 61%.
Regarding `COc1ccc(/C=C\c2cc(OC)c(OC)c(OC)c2)cc1NC(=O)CNC(=O)[C@H](CCCNC(=N)N)NC(=O)[C@H](CCCCN)NC(=O)c1ccccc1`, in the data set on HeLa, the Activity entry was “Toxic”. In addition, at Tubulin (Sus scrofa), the inhibition is -5.7%.
For `COc1ccc(/C=C\c2cc(OC)c(OC)c(OC)c2)cc1NC(=O)CNC(=O)[C@H](CCCNC(=N)N)NC(=O)[C@H](CCCNC(=N)N)NC(=O)c1ccccc1`, the Activity result in the data set on HeLa is “Toxic”. The inhibition at Tubulin (Sus scrofa) was determined as 26%.
Regarding `COc1ccc(/C=C\c2cc(OC)c(OC)c(OC)c2)cc1NC(=O)[C@H](C)N`, the inhibition against Tubulin (Sus scrofa) was found to be 40.5%.
For the molecule `COc1ccc(/C=C\c2cc(OC)c(OC)c(OC)c2)cc1NC(=O)[C@H](C)NC(=O)[C@H](CCCNC(=N)N)NC(=O)[C@H](CCCCN)NC(=O)c1ccccc1`, at Tubulin (Sus scrofa), the inhibition was -4.9%.
For `COc1ccc(/C=C\c2cc(OC)c(OC)c(OC)c2)cc1NC(=O)[C@H](C)NC(=O)[C@H](CCCNC(=N)N)NC(=O)[C@H](CCCNC(=N)N)NC(=O)c1ccccc1`, the Activity entry with HeLa was “Toxic”. Also, at Tubulin (Sus scrofa), the inhibition turned out to be 3.4%.
Turning to `COc1ccc(/C=C\c2cc(OC)c(OC)c(OC)c2)cc1NC(=O)[C@H](CO)NC(=O)[C@H](CCCNC(=N)N)NC(=O)[C@H](CCCCN)NC(=O)c1ccccc1`, the inhibition against Tubulin (Sus scrofa) was -4.2%.
For the molecule `COc1ccc(/C=C\c2cc(OC)c(OC)c(OC)c2)cc1NC(=O)[C@H](CO)NC(=O)[C@H](CCCNC(=N)N)NC(=O)[C@H](CCCNC(=N)N)NC(=O)c1ccccc1`, the Activity entry in the data set on HeLa was “Toxic”. For the same molecule, the inhibition at Tubulin (Sus scrofa) came out at 1.9%.
`COc1ccc(/C=C\c2cc(OC)c(OC)c(OC)c2)cc1O`: the Activity result in the data set with HeLa was “Toxic”. For the same molecule, the inhibition against Tubulin (Sus scrofa) stood at 60.3%.
As to `N=C(N)NCCC[C@H](NC(=O)[C@H](CCCNC(=N)N)NC(=O)c1ccccc1)C(=O)O` (Bz-Arg-Arg-OH), the inhibition in data set [1] amounted to 35%.
With `N=C(N)NCCC[C@H](NC(=O)[C@H](CCCCN)NC(=O)c1ccccc1)C(=O)O` (Bz-Lys-Arg-OH), the inhibition in data set [1] worked out at 12.2%.
As for `COc1ccc(/C=C\c2cc(OC)c(OC)c(OC)c2)cc1NC(=O)CNC(=O)CNC(=O)[C@H](CCCNC(=N)N)NC(=O)[C@H](CCCNC(=N)N)NC(=O)c1ccccc1` (Bz-RRGG-X1), the Activity entry with HeLa is “Toxic”. Besides, the inhibition at Tubulin (Sus scrofa) worked out at 13.4%.
For the molecule `CCCCC(NC(=O)c1ccccc1N)C(=O)N[C@@H](CCCCN)C(=O)N[C@@H](CCCNC(=N)N)C(=O)N[C@@H](CCCNC(=N)N)C(=O)N[C@@H](CO)C(=O)N[C@@H](Cc1ccc(O)cc1)C(N)=O` (stereo partly drawn) (H-[2Abz][ξNle]KRRSY-NH2), the inhibition result on Tubulin (Sus scrofa) is “inactive”.
As usually defined, the Km is the substrate concentration at which the rate is half of its maximum. The term Vmax denotes the top rate of the reaction or transport when substrate is in excess. What is called kcat is the number of substrate molecules converted per active site and unit of time at saturation. On to “Genome polyprotein (Dengue virus 2 Thailand/16681/84)”, for which the Km in data set [2] turned out to be 144 µM; in data set [3], 173 µM; in data set [4], 182 µM; in data set [5] it was 949 µM; in data set [6], 225 µM. The Vmax is 4.69 µM/min in data set [2]; 2.14 µM/min in data set [3]; 10.1 µM/min in data set [4]; 17 µM/min in data set [5]; 6.18 µM/min in data set [6]. In addition, the kcat in data set [2] worked out at 0.0782 s⁻¹; in data set [3], 0.0357 s⁻¹; in data set [4], 0.168 s⁻¹; in data set [5] it was 0.284 s⁻¹; in data set [6] it was 0.103 s⁻¹.
